Assay results: ChEMBL document CHEMBL4715828, “Identification of N-benzyltetrahydroisoquinolines as novel anti-neuroinflammatory agents” (2018)
Activity calls are given as the source filed them. The calls are words filed in the database; no cut-off is given here.

Assays:
[1] = tested on: BV-2; assay: Anti-neuroinflammatory activity in mouse BV2 cells assessed as inhibition of LPS-induced TNF-alpha production by measuring TNF-alpha level at 50 uM preincubated for 1 hr followed by LPS stimulation and measured after 24 hrs by ELISA (reference value: 100 +/- 0%); assay type: functional; details: time 25 hrs
In short: (§1)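 BV2 murine microglia in DMEM:F-12 (1:1) with 10% heat-inactivated FBS and penicillin/streptomycin, 5% CO2, seeded at 5 x 10^5 cells/mL in 12-well plates and attached overnight. Compound in DMSO (0.1% v/v final) added 1 h before LPS (E. coli O55:B5, 100 ng/mL) for 24 h. Medium centrifuged, then assayed by ELISA. Values are % of LPS, mean ± SEM, three experiments.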

[2] = tested on: BV-2; assay: Anti-neuroinflammatory activity in mouse BV2 cells assessed as inhibition of LPS-induced TNF-alpha production by measuring TNF-alpha level at 1 uM preincubated for 1 hr followed by LPS stimulation and measured after 24 hrs by ELISA (reference value: 100 +/- 0%); assay type: functional; set-up: scale not given: the % may be the effect or the level left; details: time 25 hrs; in short: as §1
[3] = tested on: BV-2; assay: Anti-neuroinflammatory activity in mouse BV2 cells assessed as inhibition of LPS-induced TNF-alpha production preincubated for 1 hr followed by LPS treatment and measured after 24 hrs by ELISA; assay type: functional, cell-based; details: dose 12-50 µM, time 25.0 hrs; in short: as §1
[4] = tested on: Microglia; assay: Anti-neuroinflammatory activity in primary mouse microglia cells assessed as reduction in LPS-induced IL6 mRNA expression at 100 uM preincubated for 1 hr followed by LPS treatment for 2 hrs by qPCR analysis; assay type: functional, cell-based; details: time 3.0 hrs
In short: (§2)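 Primary microglia come from cortical cells of 1-2-day neonatal mice, grown in DMEM/F12 with 10% FBS and 2 mM glutamine, plus 5 ng/ml GM-CSF from day 3. Cells shaken off at day 13-14, plated at 5 x 10^5 cells/mL and attached overnight. Compound given 1 h before LPS 100 ng/mL for 2 or 4 h, then RNA extracted and qPCR run. Mean ± SEM, three experiments.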

[5] = tested on: BV-2; assay: Anti-neuroinflammatory activity in mouse BV2 cells assessed as inhibition of LPS-induced nitrite production preincubated for 1 hr followed by LPS treatment and measured after 24 hrs by Griess assay; assay type: functional, cell-based; details: dose 6-50 µM, time 25.0 hrs
In short: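 BV2 cells seeded at 5 x 10^5 cells/mL in 12-well plates and attached overnight. Compound (0.1% v/v DMSO final) given 1 h before LPS 100 ng/mL for 24 h. Medium centrifuged to remove floating cells, then nitrite read by Griess kit. Mean ± SEM from three experiments.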

[6] = tested on: Microglia; assay: Anti-neuroinflammatory activity in primary mouse microglia cells assessed as reduction in LPS-induced IL-12p35 mRNA expression at 100 uM preincubated for 1 hr followed by LPS treatment for 4 hrs by qPCR analysis; assay type: functional, cell-based; details: time 5.0 hrs; in short: as §2
[7] = tested on: Microglia; assay: Anti-neuroinflammatory activity in primary mouse microglia cells assessed as reduction in LPS-induced IL-1beta mRNA expression at 100 uM preincubated for 1 hr followed by LPS treatment for 2 hrs by qPCR analysis; assay type: functional, cell-based; details: time 3.0 hrs; in short: as §2
[8] = tested on: Microglia; assay: Anti-neuroinflammatory activity in primary mouse microglia cells assessed as reduction in LPS-induced IL-23p19 mRNA expression at 100 uM preincubated for 1 hr followed by LPS treatment for 4 hrs by qPCR analysis; assay type: functional, cell-based; details: time 5.0 hrs; in short: as §2
[9] = tested on: Microglia; assay: Anti-neuroinflammatory activity in primary mouse microglia cells assessed as reduction in LPS-induced IL-23p19 mRNA expression at 100 uM preincubated for 1 hr followed by LPS treatment for 2 hrs by qPCR analysis; assay type: functional, cell-based; details: time 3.0 hrs; in short: as §2
[10] = tested on: BV-2; assay: Anti-neuroinflammatory activity in mouse BV2 cells assessed as inhibition of LPS-induced IL-6 production preincubated for 1 hr followed by LPS treatment and measured after 24 hrs by ELISA; assay type: functional, cell-based; details: dose 25-50 µM, time 25.0 hrs; in short: as §1
[11] = tested on: Microglia; assay: Anti-neuroinflammatory activity in primary mouse microglia cells assessed as reduction in LPS-induced IL6 mRNA expression at 100 uM preincubated for 1 hr followed by LPS treatment for 4 hrs by qPCR analysis; assay type: functional, cell-based; details: time 5.0 hrs; in short: as §2
[12] = tested on: Microglia; assay: Anti-neuroinflammatory activity in primary mouse microglia cells assessed as reduction in LPS-induced GM-CSF mRNA expression at 100 uM preincubated for 1 hr followed by LPS treatment for 2 hrs by qPCR analysis; assay type: functional, cell-based; details: time 3.0 hrs; in short: as §2
[13] = tested on: Microglia; assay: Anti-neuroinflammatory activity in primary mouse microglia cells assessed as reduction in LPS-induced GM-CSF mRNA expression at 100 uM preincubated for 1 hr followed by LPS treatment for 4 hrs by qPCR analysis; assay type: functional, cell-based; details: time 5.0 hrs; in short: as §2
[14] = tested on: Microglia; assay: Anti-neuroinflammatory activity in primary mouse microglia cells assessed as reduction in LPS-induced TNF mRNA expression at 100 uM preincubated for 1 hr followed by LPS treatment for 2 hrs by qPCR analysis; assay type: functional, cell-based; details: time 3.0 hrs; in short: as §2
[15] = tested on: Microglia; assay: Anti-neuroinflammatory activity in primary mouse microglia cells assessed as reduction in LPS-induced IL-12p35 mRNA expression at 100 uM preincubated for 1 hr followed by LPS treatment for 2 hrs by qPCR analysis; assay type: functional, cell-based; details: time 3.0 hrs; in short: as §2
[16] = tested on: Microglia; assay: Anti-neuroinflammatory activity in primary mouse microglia cells assessed as reduction in LPS-induced IL-12p40 mRNA expression at 100 uM preincubated for 1 hr followed by LPS treatment for 4 hrs by qPCR analysis; assay type: functional, cell-based; details: time 5.0 hrs; in short: as §2
[17] = tested on: Microglia; assay: Anti-neuroinflammatory activity in primary mouse microglia cells assessed as reduction in LPS-induced IL-12p40 mRNA expression at 100 uM preincubated for 1 hr followed by LPS treatment for 2 hrs by qPCR analysis; assay type: functional, cell-based; details: time 3.0 hrs; in short: as §2
[18] = tested on: Microglia; assay: Anti-neuroinflammatory activity in primary mouse microglia cells assessed as reduction in LPS-induced IL-1beta mRNA expression at 100 uM preincubated for 1 hr followed by LPS treatment for 4 hrs by qPCR analysis; assay type: functional, cell-based; details: time 5.0 hrs; in short: as §2
[19] = tested on: Microglia; assay: Anti-neuroinflammatory activity in primary mouse microglia cells assessed as reduction in LPS-induced TNF mRNA expression at 100 uM preincubated for 1 hr followed by LPS treatment for 4 hrs by qPCR analysis; assay type: functional, cell-based; details: time 5.0 hrs; in short: as §2

| SMILES | TNF-alpha level (% of LPS control) [1] [%] | other results |
| --- | --- | --- |
| COc1cccc(CN2CCc3cc4c(cc3C2)OCO4)c1OC | 61 |  |
| COc1ccccc1CN1CCc2cc3c(cc2C1)OCO3 | 78 |  |
| COc1ccc2c(c1OC)C[N+]1(Cc3ccccc3)CCc3cc4c(cc3C1C2)OCO4.[Br-] (centres undefined) | 22 |  |
| c1ccc(CN2CCc3cc4c(cc3C2)OCO4)cc1 | 90 |  |
| COc1ccc2c(c1)CCN(Cc1c(OC)cccc1OC)C2 | 64 |  |
| COc1ccc2c(c1)CN(Cc1c(OC)cccc1OC)CC2 | 82 |  |
| COc1cc(CN2CCc3cc4c(cc3C2)OCO4)cc(OC)c1 | 89 |  |
| COc1ccc(CC2NCCc3cc4c(cc32)OCO4)cc1OC (centres undefined) | 77 |  |
| COc1cccc(CN2CCc3cc4c(cc3C2)OCO4)c1 | 78 |  |
| COc1cccc(CN2CCc3ccccc3C2)c1OC | 95 |  |
| Clc1cccc(Cl)c1CN1CCc2cc3c(cc2C1)OCO3 | 107 |  |
| COc1ccc2cc3[n+](cc2c1OC)CCc1cc2c(cc1-3)OCO2.[Cl-] [BERBERINE CHLORIDE] |  | Activity [2]: 25% |
| FC(F)(F)c1ccc(CN2CCc3cc4c(cc3C2)OCO4)cc1 | 102 |  |
| COc1cccc(OC)c1C(=O)N1CCc2cc3c(cc2C1)OCO3 | 73 |  |
| COc1ccc(CN2CCc3cc4c(cc3C2)OCO4)cc1 | 88 |  |
| COc1cccc(OC)c1CN1CCc2cc3c(cc2C1)OCO3 | 39 | Activity [3]: Dose-dependent effect; Activity [4]: Active; Activity [5]: Dose-dependent effect; Activity [6]: Active; Activity [7]: Active; Activity [8]: Active; Activity [9]: Active; Activity [10]: Dose-dependent effect; Activity [11]: Active; Activity [12]: Active; Activity [13]: Active; Activity [14]: inactive; Activity [15]: Active; Activity [16]: inactive; Activity [17]: inactive; Activity [18]: Active; Activity [19]: inactive |
| COc1cccc(OC)c1CN1CCc2ccccc2C1 | 78 |  |
| COc1ccc2c(c1OC)CN1CCc3cc4c(cc3C1C2)OCO4 (centres undefined) [TETRAHYDROBERBERINE] | 45 |  |
| COc1ccc(CC2c3cc4c(cc3CCN2C)OCO4)cc1OC (centres undefined) | 77 |  |
| Cc1cccc(C)c1CN1CCc2cc3c(cc2C1)OCO3 | 101 |  |
| COc1ccc(CC2c3cc4c(cc3CC[N+]2(C)C)OCO4)cc1OC.[I-] (centres undefined) | 97 |  |
| COc1ccc(CN2CCc3cc4c(cc3C2)OCO4)c(OC)c1 | 103 |  |
